In ChEMBL document CHEMBL5344463, “Design, Synthesis, and Antifungal Activity of 3-Substituted-2(5H)-Oxaboroles” (ACS Med Chem Lett, 2024):
In brackets after ≈: the same amount, converted by molar mass. Activity calls are given as the source filed them. The calls are words filed in the database; no cut-off is given here.

Assays:
[1] = tested on: Erythrocyte; assay: Hemolytic activity in sheep erythrocytes assessed as cell lysis at 50 to 100 uM measured after 1 hr; assay type: toxicity, cell-based, Ovis aries; conditions: dose 50-100 µM
In short: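 Erythrocytes are exposed to compound at 50 and 100 μM for 1 h. Lysis is normalized to a Triton X-100 positive control. Values are mean ± SEM, n = 3.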

[2] = tested on: H9c2; assay: Cytotoxicity against rat H9c2 cells assessed as cell viability at 100 uM incubated for 24 hrs by CCk8 dye assay; assay type: toxicity, cell-based; conditions: h9c2, 24 h
In short: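 Rat myoblast H9c2 cells are exposed to 100 μM compound for 24 h. Viability is normalized to PBS no-treatment control. Values are mean ± SEM, n = 3.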

[3] = tested on: Saccharomyces cerevisiae; assay: Antimicrobial activity against Saccharomyces cerevisiae assessed as growth inhibition at 50 ug/ml in liquid medium by liquid MIC assay; assay type: functional, organism-based; conditions: dose 50.0 µg/ml
In short: (§1)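 Single-concentration liquid-medium growth screen of non-spore-forming microbes, run at 50 and 12.5 μg/mL. Growth is read by absorbance.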

[4] = tested on: Candida albicans; assay: Antifungal activity against Candida albicans assessed as growth inhibition at 50 ug/ml in liquid medium by liquid MIC assay; assay type: functional, organism-based; conditions: dose 50.0 µg/ml; in short: as §1
[5] = tested on: Escherichia coli; assay: Antibacterial activity against Escherichia coli ATCC 25922 assessed as growth inhibition incubated for 48 hrs in liquid medium by microbroth dilution assay; conditions: ATCC 25922, 48 h
[6] = tested on: Saccharomyces cerevisiae; assay: Antimicrobial activity against Saccharomyces cerevisiae assessed as growth inhibition incubated for 48 hrs in solid agar medium by solid MIC assay; assay type: functional
[7] = tested on: Trichophyton mentagrophytes; assay: Antifungal activity against Trichophyton mentagrophytes assessed as growth inhibition incubated for 48 hrs in solid agar medium by solid MIC assay; assay type: functional
In short: (§2)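 Dose-dependent solid-agar MIC assay for spore-forming fungi (liquid media unusable because mycelia clump and block absorbance). Compound tested at […] in agar. Fungal growth scored visually as white mycelia on the plates. MIC is taken from biological replicates.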

[8] = tested on: Candida albicans; assay: Antifungal activity against Candida albicans assessed as growth inhibition incubated for 48 hrs in solid agar medium by solid MIC assay; assay type: functional
[9] = tested on: Pseudomonas aeruginosa; assay: Antibacterial activity against Pseudomonas aeruginosa deltaMexAB-OprM assessed as growth inhibition incubated for 48 hrs in solid agar medium by solid MIC assay; assay type: functional
[10] = tested on: Penicillium chrysogenum; assay: Antifungal activity against Penicillium chrysogenum assessed as growth inhibition incubated for 48 hrs in solid agar medium by solid MIC assay; assay type: functional; in short: as §2
[11] = tested on: Bacillus cereus; assay: Antibacterial activity against Bacillus cereus assessed as growth inhibition incubated for 48 hrs in solid agar medium by solid MIC assay; assay type: functional
[12] = tested on: Staphylococcus aureus; assay: Antibacterial activity against methicillin-resistant Staphylococcus aureus assessed as growth inhibition incubated for 48 hrs in solid agar medium by solid MIC assay; assay type: functional
[13] = tested on: Aspergillus flavus; assay: Antifungal activity against Aspergillus flavus assessed as growth inhibition incubated for 48 hrs in solid agar medium by solid MIC assay; assay type: functional; in short: as §2
[14] = tested on: Staphylococcus aureus; assay: Antibacterial activity against methicillin-resistant Staphylococcus aureus assessed as growth inhibition at 50 ug/ml in liquid medium by liquid MIC assay; assay type: functional, organism-based; conditions: dose 50.0 µg/ml
In short: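 Single-point growth-inhibition screen in liquid medium against nonspore-forming organisms. Compound tested at 50 and 12.5 μg/mL, growth read by absorbance, and reported at the 50 μg/mL level.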

Row | Compound | Activity [1] | Activity [2] | Activity [3] | Activity [4] | also measured
1 | OB1OCC=C1c1cccc(F)c1 | Non-Toxic | Non-Toxic | Active |  | 
2 | CCCc1ccc(C2=CCOB2O)cc1 | Non-Toxic | Non-Toxic | Active |  | 
3 | OB1OCC=C1c1ccc(Cl)cc1 | Non-Toxic | Non-Toxic | Active | Active | 
4 | OB1OCC=C1c1cccs1 |  |  | Active |  | MIC [5]: 42 µg/mL (≈ 253 µM)
5 | NYSTATIN |  |  |  |  | MIC [6]: 1.56 µg/mL; MIC [7]: 3.13 µg/mL; MIC [8]: 0.78 µg/mL; MIC [9]: > 50 µg/mL; MIC [10]: 1.56 µg/mL; MIC [11]: > 50 µg/mL; MIC [12]: > 50 µg/mL; MIC [13]: 2.6 µg/mL
6 | Cc1cc(F)cc(C2=CCOB2O)c1 | Non-Toxic | Non-Toxic | Active |  | MIC [5]: > 50 µg/mL
7 | OB1OCC=C1c1cccc(I)c1 | Non-Toxic | Non-Toxic | Active | Active | Activity [14]: inactive
8 | OB1OCC=C1C1=CCCCC1 |  |  | Active |  | 
9 | Cc1cccc(C2=CCOB2O)c1 | Non-Toxic | Non-Toxic | Active |  | 
10 | OB1OCC=C1c1ccc2ccccc2c1 | Non-Toxic | Non-Toxic |  |  | 
11 | OB1OCC=C1c1ccccc1 |  |  | Active |  | 
12 | OB1OCC=C1c1ccc(F)cc1 | Non-Toxic | Non-Toxic |  | Active | MIC [5]: 42 µg/mL (≈ 236 µM)
13 | Cc1ccc(C2=CCOB2O)cc1 | Non-Toxic | Non-Toxic | Active |  | MIC [5]: 42 µg/mL (≈ 241 µM)
14 | OB1OCc2cc(F)ccc21 [TAVABOROLE] | Non-Toxic | Non-Toxic |  |  | MIC [12]: > 50 µg/mL
15 | OB1OCC=C1c1ccc2occc2c1 | Non-Toxic | Non-Toxic | Active | Active | 
16 | COc1cccc(C2=CCOB2O)c1 |  |  | Active |  | 
17 | OB1OCC=C1c1ccc(OC(F)(F)F)cc1 | Non-Toxic | Non-Toxic | Active | Active | 
18 | OB1OCC=C1c1cccc(Br)c1 | Non-Toxic | Non-Toxic | Active | Active | 
19 | OB1OCC=C1c1cccc(Cl)c1 | Non-Toxic | Non-Toxic | Active |  | 
20 | OB1OCC=C1c1ccccc1F | Non-Toxic | Non-Toxic | Active |  | 
21 | CC(C)(C)c1ccc(C2=CCOB2O)cc1 | Non-Toxic | Non-Toxic |  |  | 
22 | OB1OCC=C1c1ccc(Br)cc1 | Non-Toxic | Non-Toxic | Active | Active | 
23 | OB1OCC=C1c1ccccc1Cl |  |  | Active |  | 
